Test results taken from ChEMBL document CHEMBL1144116, “Tanikolide, a toxic and antifungal lactone from the marine cyanobacterium Lyngbya majuscula” (J Nat Prod, 1999).
≈ marks a conversion by molar mass, not a printed value. Calls of active or inactive are those of the source. The rule behind the calls is not given here.

How the values were obtained:
[1] = system: Candida albicans; experiment: Antifungal activity against Candida albicans ATCC 14053 at 100 ug/disk by paper disk agar plate method; format: functional
How it was run: (§1)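 Paper disk-agar plate diffusion with 6 mm paper disks, each loaded with 100 µg of sample. Activity is read as the diameter of the zone of inhibition around the disk.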

[2] = system: Pseudomonas aeruginosa; experiment: Antibacterial activity against Pseudomonas aeruginosa ATCC 10145 at 100 ug/disk by paper disk agar plate method; format: functional, organism-based; how it was run: as §1
[3] = system: Escherichia coli; experiment: Antibacterial activity against Escherichia coli ATCC 11775 at 100 ug/disk by paper disk agar plate method; format: functional, organism-based; how it was run: as §1
[4] = system: Salmonella enterica subsp. enterica; experiment: Antibacterial activity against Salmonella choleraesuis subsp. choleraesuis ATCC 14028 at 100 ug/disk by paper disk agar plate method; format: functional, organism-based
How it was run: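 Standard paper sensitivity disk-agar plate method with 6 mm disks. Read-out is the diameter of the inhibition zone around the disk.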

[5] = system: Bacillus subtilis; experiment: Antibacterial activity against Bacillus subtilis ATCC 6051 at 100 ug/disk by paper disk agar plate method; format: functional, organism-based; how it was run: as §1
[6] = system: Staphylococcus aureus; experiment: Antibacterial activity against Staphylococcus aureus ATCC 12600 at 100 ug/disk by paper disk agar plate method; format: functional, organism-based; how it was run: as §1
[7] = Toxicity against Artemia salina after 24 hrs; format: organism-based; conditions: in vivo, read-out: LD50
How it was run: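 About 15 hatched Artemia salina in ca. 0.5 mL seawater per well with sample in 50 µL EtOH plus 4.5 mL artificial seawater (total ca. 5 mL), several concentrations, duplicate samples and controls. After 24 h at 28 °C, live and dead shrimp counted under dissecting light microscope.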

[8] = system: Biomphalaria glabrata; experiment: Molluscicidal activity against Biomphalaria glabrata at 10 mg/mL after 24 hrs; format: functional; conditions: read-out: LD50 (the source's name)
How it was run: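 Test snails: Biomphalaria glabrata. Sample stock solutions (10 mg/mL in EtOH) diluted in 10 mL distilled H2O. Snails observed after 24 h and scored dead when no heart beat was detected by dissecting light microscopy.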

[9] = system: Carassius auratus; experiment: Norcotic effect against Carassius auratus at 10 ug/mL after 1 hr; format: ADME, organism-based; conditions: in vivo
How it was run: (§2)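 Single goldfish (Carassius auratus) per vessel in 50 mL distilled H2O, with sample dilutions added in 50 µL EtOH. Each fish is observed for 1 h. Samples and controls are run in duplicate.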

[10] = system: Carassius auratus; experiment: Toxicity against Carassius auratus; format: organism-based; conditions: in vivo; how it was run: as §2

Row | Compound | Activity [1] | Activity [2] | Activity [3] | Activity [4] | Activity [5] | Activity [6] | LC50 at 24 h [7] [µg/mL] | LC50 [8] [µg/mL] | Activity [9] | zone of inhibition at 100 µg/disc ([1]; read-out: IZ) [mm] | Activity [10]
1 | CCCCCCCCC[C@@]1(CO)CC[C@@H](C)C(=O)O1 | inactive | inactive | inactive | inactive | inactive | inactive | – | – | – | – | –
2 | CCCCCCCCCCC[C@]1(CO)CCCC(=O)O1 [TANIKOLIDE] | – | inactive | inactive | inactive | inactive | inactive | 3.6 (≈ 12.7 µM) | 9 (≈ 31.6 µM) | Toxic | 13 | Non-toxic
